Here are results for 20 compounds from ChEMBL document CHEMBL2062416, “Synthesis and biological evaluation of some novel 1-indanone thiazolylhydrazone derivatives as anti-Trypanosoma cruzi agents” (Eur J Med Chem, 2012).

The test system of data set [1] is Trypanosoma cruzi. The data set can be described thus: Trypanocidal activity against epimastigotes of Trypanosoma cruzi Tulahuen 2 assessed as inhibition of parasite growth after 4 days by trypan blue staining. It is filed as functional, organism-based. As to conditions: Tulahuen 2, 96 h. The gist of the method:
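Epimastigotes (Tulahuen, Tul 2) from 5-day cultures grown at 28 °C in liver/infusion medium with hemin, started at 1.5–2.5×10^6 cells/mL, exposed 4 days to compounds (typically 1.50–15 or 0.5–2.5 µM), triplicate; benznidazole 2.50–15 µM positive control. Motile cells counted in Neubauer chamber; %I from density change versus untreated; IC50 by linear regression on log concentration.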

Data set [2] concerns Trypanosoma cruzi. Description: Trypanocidal activity against bloodstream trypomastigotes of Trypanosoma cruzi infected in mouse blood assessed as lytic effect after 24 hrs. It is filed as functional, organism-based. The gist of the method:
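Blood from infected CF1 mice (Tulahuen, Tul 2) diluted to 1.5×10^6 trypomastigotes/mL; compounds 0.30–350 µM, duplicates, 24 h. Live parasites counted in Neubauer chamber; %I = [1−CDt/CDc]×100 versus untreated. IC50 by linear regression of %I on log concentration. Means ± SD of three experiments.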

A further data set relates to Vero. Description: Cytotoxicity against african green monkey Vero cells up to 100 uM after 24 hrs by MTT assay. It counts as cell-based. As to conditions: chlorocebus sabaeus. A digest of the protocol: (§1)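 Vero cells grown in MEM or RPMI with 10% FBS, penicillin, streptomycin, glutamine; seeded at 9×10^5 cells/mL, compounds (12.5–200.0 µM) added after 48 h, 24 h exposure. PBS wash, MTT at 0.5 mg/mL final, 1 h 37 °C, formazan dissolved in DMSO, A570 with blank subtraction. Repeated at least three times, four samples per assay.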

Data set [3] has as its system Trypanosoma cruzi. The data set can be described thus: Trypanocidal activity against amastigotes of Trypanosoma cruzi expressing beta-galactosidase gene infected in mouse J774 cells assessed as inhibition of parasite growth after 7 days. It is filed as functional, organism-based. As to conditions: J774, 168 h. A digest of the protocol:
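J774 macrophages, 5×10^3/well, infected with β-galactosidase-expressing blood trypomastigotes (clone C4) at 10:1 parasite:cell for 24 h, washed, then compounds (2–100 µM) in phenol red-free RPMI, duplicates, 7 days. Developed with 1% NP-40 and 100 µM CPRG, 4 h 37 °C, A570; uninfected ± compound wells correct colour. IC50 by linear regression of %I against log concentration.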

Data set [4] concerns the target Cruzipain (Trypanosoma cruzi) (UniProt P25779). Description: Inhibition of epimastigotes of Trypanosoma cruzi cruzipain using Bz-Pro-Phe-Arg-pNA as substrate at 10 uM by spectrophotometric analysis. A digest of the protocol: (§2)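 Cruzipain purified from epimastigote cell-free extract by ConA-Sepharose affinity chromatography. 1 mL reaction: Tris-acetate pH 8.2 (50 µmol), 2-mercaptoethanol (10 µmol), Bz-Pro-Phe-Arg-pNA (0.3 µmol); followed at 410 nm. Compounds added in DMSO; vehicle controls with matching DMSO; E-64 reference inhibitor. Percent inhibition relative to enzyme without drug.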

The target is the same in data set [5]. Description: Inhibition of epimastigotes of Trypanosoma cruzi cruzipain using Bz-Pro-Phe-Arg-pNA as substrate at 20 uM by spectrophotometric analysis. The gist of the method: as §2
For data set [6] the target is unchanged. Description: Inhibition of epimastigotes of Trypanosoma cruzi cruzipain using Bz-Pro-Phe-Arg-pNA as substrate at 50 uM by spectrophotometric analysis. The gist of the method: as §2
Data set [7] in a line: Cytotoxicity against african green monkey Vero cells after 24 hrs by MTT assay. It is filed as cell-based. As to conditions: chlorocebus sabaeus. A digest of the protocol:
as §1

For data set [8], the system named is Trypanosoma cruzi. The data set can be described thus: Inhibition of ergosterol biosynthesis in epimastigotes of Trypanosoma cruzi assessed as ratio of squalene/ergosterol at 25 uM after 24 hrs by TLC analysis (reference value: 0.76). It counts as functional.

Some results are limits rather than exact numbers.

Chain of Cruzipain (Trypanosoma cruzi) (P25779 123-467 limits assumed): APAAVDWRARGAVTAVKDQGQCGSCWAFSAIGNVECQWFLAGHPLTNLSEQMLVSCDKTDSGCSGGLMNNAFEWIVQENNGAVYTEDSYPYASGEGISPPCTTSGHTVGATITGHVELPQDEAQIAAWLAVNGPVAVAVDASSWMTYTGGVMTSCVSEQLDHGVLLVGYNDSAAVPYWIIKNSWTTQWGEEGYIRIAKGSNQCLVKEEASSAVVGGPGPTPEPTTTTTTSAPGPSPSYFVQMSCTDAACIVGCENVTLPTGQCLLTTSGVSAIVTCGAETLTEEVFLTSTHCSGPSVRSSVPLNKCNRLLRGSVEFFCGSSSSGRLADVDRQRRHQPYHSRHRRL

The IC50 is the midpoint of a concentration-inhibition curve. In the case of `COc1cc2c(cc1OC)/C(=N/Nc1nc(-c3ccc(Cl)cc3)cs1)CC2`, the values for the 50% inhibitory concentration (IC50) with Trypanosoma cruzi [1] and in the data set with Trypanosoma cruzi [2] were 7.17 µM and 404 µM, respectively. For the same compound, the Activity result with Vero is given as “Non-toxic”.

What is called inhibition is the relative decrease from the control value, in per cent. Regarding `COc1cc2c(cc1OC)/C(=N/Nc1nc(-c3ccc(C)cc3)cs1)CC2`, the results for the IC50 in the data set on Trypanosoma cruzi [1], in the data set with Trypanosoma cruzi [2] and in the data set with Trypanosoma cruzi [3] were more than 15 µM, 69.6 µM and 7.72 µM, respectively. In addition, in the data set with Vero, the Activity entry is given as “Non-toxic”. Besides, the inhibition in [4], in [5] and in data set [6] was 0% throughout.

`Cc1ccc(-c2csc(N/N=C3\CCc4cc(C)ccc43)n2)cc1`: the 50% inhibitory concentration (IC50) with Trypanosoma cruzi [1] was 5.24 µM; in the data set on Trypanosoma cruzi [2], 87 µM; with Trypanosoma cruzi [3], 1.35 µM. Also, the Activity entry in the data set with Vero is given as “Non-toxic”. In addition, the inhibition in data set [4], in data set [5] and in data set [6] was 0% in each case.

For `CC(C)C[C@H](NC(=O)[C@H]1O[C@@H]1C(=O)O)C(=O)NCCCCN=C(N)N`, the inhibition in data set [4] was 62%.

Broadly, the CC50 is the concentration that lowers cell viability or growth by half. Take `O=C(Cn1ccnc1[N+](=O)[O-])NCc1ccccc1` [BENZNIDAZOLE]: the IC50 in the data set with Trypanosoma cruzi [1] is 5.39 µM; in the data set on Trypanosoma cruzi [2], 30.3 µM. In data set [7], this compound displayed a CC50 at 24 h of 82.8 µM.

Take `Cc1ccc2c(c1)/C(=N/Nc1nc(-c3ccccc3)cs1)CC2`: the IC50 in the data set with Trypanosoma cruzi [1] turned out to be 4.27 µM; in the data set on Trypanosoma cruzi [2], 22.7 µM; in the data set with Trypanosoma cruzi [3] it was 3.96 µM. Also, in the data set on Vero, the Activity entry is on record as “Non-toxic”. Also, the inhibition was 3% in [4], 0% in data set [5] and 0% in data set [6].

`Cc1ccc2c(c1)/C(=N/Nc1nc(-c3ccc(Cl)cc3)cs1)CC2`: the IC50 is 8.59 µM with Trypanosoma cruzi [1] and 61.1 µM in the data set on Trypanosoma cruzi [2]. Moreover, the Activity result in the data set on Vero is “Non-toxic”.

For `c1ccc(-c2csc(N/N=C3\CCc4ccccc43)n2)cc1`, the IC50 is 19 µM in the data set with Trypanosoma cruzi [1] and more than 500 µM in the data set on Trypanosoma cruzi [2]. In the data set on Vero, the Activity entry is recorded as “Non-toxic”.

Regarding `COc1cc2c(cc1OC)/C(=N/Nc1nc(-c3ccccc3)cs1)CC2`, the half-inhibitory concentration (IC50) is 10.1 µM with Trypanosoma cruzi [1] and 195 µM in the data set with Trypanosoma cruzi [2]. In the data set on Vero, the Activity result was “Non-toxic”.

For the compound `CN(C/C=C/C#CC(C)(C)C)Cc1cccc2ccccc12` [TERBINAFINE], the Ratio in the data set on Trypanosoma cruzi [8] was determined as 1.54.

Take `Cc1ccc2c(c1)CC/C2=N\Nc1nc(-c2ccccc2)cs1`: the IC50 in the data set with Trypanosoma cruzi [1] was 4.69 µM; in the data set on Trypanosoma cruzi [2], 172 µM. In the data set with Vero, the Activity entry is reported as “Non-toxic”.

Take `Cc1cccc2c1CC/C2=N\Nc1nc(-c2ccccc2)cs1`: the results for the half-inhibitory concentration (IC50) with Trypanosoma cruzi [1], with Trypanosoma cruzi [2] and in the data set on Trypanosoma cruzi [3] were 7.08 µM, 48.9 µM and 0.68 µM, respectively. Moreover, the Activity result with Vero was “Non-toxic”. The inhibition in data set [4] stood at 3%; in [5], 0%; in data set [6], 0%.

Take `Cc1ccc(-c2csc(N/N=C3\CCc4ccc(C)cc43)n2)cc1`: the concentration for half-maximal inhibition (IC50) is 4.08 µM in the data set on Trypanosoma cruzi [1], 49.5 µM with Trypanosoma cruzi [2] and 0.27 µM in the data set on Trypanosoma cruzi [3]. Further, the Activity entry with Vero was “Non-toxic”. In addition, the inhibition in data set [4] was found to be 3%; in data set [5], 0%; in [6], 0%. Besides, the Ratio in the data set with Trypanosoma cruzi [8] stood at 0.8.

Consider `COc1cccc2c1CC/C2=N\Nc1nc(-c2ccc(Cl)cc2)cs1`, for which the IC50 amounted to 11.8 µM in the data set with Trypanosoma cruzi [1], 19.7 µM in the data set with Trypanosoma cruzi [2] and 0.84 µM with Trypanosoma cruzi [3]. In addition, the Activity entry with Vero is given as “Non-toxic”. Also, the inhibition in data set [4], in data set [5] and in [6] was 0% in each case.

With `Cc1cccc2c1CC/C2=N\Nc1nc(-c2ccc(Cl)cc2)cs1`, the 50% inhibitory concentration (IC50) with Trypanosoma cruzi [1] is 4.53 µM; in the data set with Trypanosoma cruzi [2] it was 20 µM; with Trypanosoma cruzi [3], 0.09 µM. Moreover, in the data set with Vero, the Activity entry is reported as “Non-toxic”. Moreover, the inhibition in data set [4] turned out to be 3%; in data set [5] it was 0%; in data set [6], 3%. In addition, the Ratio in the data set on Trypanosoma cruzi [8] is 1.25.

As for `Cc1ccc(-c2csc(N/N=C3\CCc4ccccc43)n2)cc1`, the half-inhibitory concentration (IC50) in the data set on Trypanosoma cruzi [1] is more than 15 µM; with Trypanosoma cruzi [2], more than 500 µM. Besides, in the data set on Vero, the Activity entry is given as “Non-toxic”. Besides, the inhibition in [4] worked out at 8%; in [5], 5%; in data set [6], 5%. In addition, the Ratio in the data set with Trypanosoma cruzi [8] was found to be 0.76.

In the case of `Clc1ccc(-c2csc(N/N=C3\CCc4ccccc43)n2)cc1`, the concentration for half-maximal inhibition (IC50) in the data set on Trypanosoma cruzi [1] was 8.62 µM; in the data set on Trypanosoma cruzi [2], 308 µM. Further, the Activity entry with Vero is recorded as “Non-toxic”.

`Cc1ccc(-c2csc(N/N=C3\CCc4c(C)cccc43)n2)cc1`: the IC50 was 4.36 µM with Trypanosoma cruzi [1], 17.2 µM in the data set with Trypanosoma cruzi [2] and 0.72 µM in the data set on Trypanosoma cruzi [3]. Moreover, the Activity entry in the data set with Vero is “Non-toxic”. The inhibition in [4] was found to be 4%; in data set [5], 2%; in [6] it was 0%. Further, the Ratio in the data set on Trypanosoma cruzi [8] amounted to 2.92.

Regarding `O=[N+]([O-])c1cccc2c1CC/C2=N\Nc1nc(-c2ccc(Cl)cc2)cs1`, the IC50 with Trypanosoma cruzi [1] is 17.1 µM; with Trypanosoma cruzi [2], 597 µM. Further, the Activity result in the data set on Vero was “Non-toxic”.

Regarding `Cc1ccc2c(c1)CC/C2=N\Nc1nc(-c2ccc(Cl)cc2)cs1`, the 50% inhibitory concentration (IC50) turned out to be 7.15 µM in the data set on Trypanosoma cruzi [1] and 372 µM in the data set on Trypanosoma cruzi [2]. For the same compound, the Activity result in the data set with Vero was “Non-toxic”.
